Assay results taken from ChEMBL document CHEMBL3751740, “New MKLP-2 inhibitors in the paprotrain series: Design, synthesis and biological evaluations” (Bioorg Med Chem, 2016).

Key:
[1] = biological target: T1, Kinesin-like protein KIFC3 (Homo sapiens) (UniProt Q9BVG8); experiment: Inhibition of porcine brain microtubule-stimulated human recombinant GST-tagged KIFC3 ATPase activity at 1 mM by microplate reader in presence of Mg2+ ATP relative to control
T1 sequence (whole entry): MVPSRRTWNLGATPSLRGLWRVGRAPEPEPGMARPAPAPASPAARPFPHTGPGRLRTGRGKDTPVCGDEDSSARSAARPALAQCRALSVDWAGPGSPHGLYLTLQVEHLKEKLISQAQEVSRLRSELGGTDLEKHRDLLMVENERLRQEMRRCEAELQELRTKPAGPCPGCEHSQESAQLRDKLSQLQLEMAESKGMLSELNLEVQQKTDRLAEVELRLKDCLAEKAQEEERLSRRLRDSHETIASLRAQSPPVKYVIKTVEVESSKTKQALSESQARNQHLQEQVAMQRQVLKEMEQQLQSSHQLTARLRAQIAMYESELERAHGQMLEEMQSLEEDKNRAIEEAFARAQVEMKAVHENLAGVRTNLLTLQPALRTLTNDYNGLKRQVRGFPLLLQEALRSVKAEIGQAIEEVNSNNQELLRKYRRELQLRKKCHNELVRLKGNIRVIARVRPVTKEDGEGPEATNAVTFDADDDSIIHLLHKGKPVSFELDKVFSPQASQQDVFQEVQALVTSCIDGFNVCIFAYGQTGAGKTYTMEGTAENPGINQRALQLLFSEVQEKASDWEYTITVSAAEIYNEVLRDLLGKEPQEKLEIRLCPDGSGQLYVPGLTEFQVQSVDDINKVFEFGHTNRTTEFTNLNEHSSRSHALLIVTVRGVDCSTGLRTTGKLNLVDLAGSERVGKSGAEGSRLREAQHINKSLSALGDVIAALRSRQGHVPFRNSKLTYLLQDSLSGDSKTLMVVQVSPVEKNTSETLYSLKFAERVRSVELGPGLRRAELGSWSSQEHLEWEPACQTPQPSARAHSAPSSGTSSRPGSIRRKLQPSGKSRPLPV
Method in brief: (§1)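 Motor domain at 15 µM final, in 7.5 mM PIPES-NaOH pH 7.0 with […], 10 µM Taxol, ELIPA 1 and 2 reagents and 1.25 mg/mL microtubules. AMP-PNP, a slowly hydrolysable ATP analog and general ATPase inhibitor, tested at 1 mM. Reaction started with 1 mM Mg2+ATP at 22 °C and read kinetically at 360 nm. Run in triplicate.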

[2] = biological target: T2, Kinesin-like protein KIF23 (Homo sapiens) (UniProt Q02241); experiment: Inhibition of porcine brain microtubule-stimulated human recombinant GST-tagged MKLP1 ATPase activity at 1 mM by microplate reader in presence of Mg2+ ATP relative to control; method in brief: as §1
T2 sequence (whole entry): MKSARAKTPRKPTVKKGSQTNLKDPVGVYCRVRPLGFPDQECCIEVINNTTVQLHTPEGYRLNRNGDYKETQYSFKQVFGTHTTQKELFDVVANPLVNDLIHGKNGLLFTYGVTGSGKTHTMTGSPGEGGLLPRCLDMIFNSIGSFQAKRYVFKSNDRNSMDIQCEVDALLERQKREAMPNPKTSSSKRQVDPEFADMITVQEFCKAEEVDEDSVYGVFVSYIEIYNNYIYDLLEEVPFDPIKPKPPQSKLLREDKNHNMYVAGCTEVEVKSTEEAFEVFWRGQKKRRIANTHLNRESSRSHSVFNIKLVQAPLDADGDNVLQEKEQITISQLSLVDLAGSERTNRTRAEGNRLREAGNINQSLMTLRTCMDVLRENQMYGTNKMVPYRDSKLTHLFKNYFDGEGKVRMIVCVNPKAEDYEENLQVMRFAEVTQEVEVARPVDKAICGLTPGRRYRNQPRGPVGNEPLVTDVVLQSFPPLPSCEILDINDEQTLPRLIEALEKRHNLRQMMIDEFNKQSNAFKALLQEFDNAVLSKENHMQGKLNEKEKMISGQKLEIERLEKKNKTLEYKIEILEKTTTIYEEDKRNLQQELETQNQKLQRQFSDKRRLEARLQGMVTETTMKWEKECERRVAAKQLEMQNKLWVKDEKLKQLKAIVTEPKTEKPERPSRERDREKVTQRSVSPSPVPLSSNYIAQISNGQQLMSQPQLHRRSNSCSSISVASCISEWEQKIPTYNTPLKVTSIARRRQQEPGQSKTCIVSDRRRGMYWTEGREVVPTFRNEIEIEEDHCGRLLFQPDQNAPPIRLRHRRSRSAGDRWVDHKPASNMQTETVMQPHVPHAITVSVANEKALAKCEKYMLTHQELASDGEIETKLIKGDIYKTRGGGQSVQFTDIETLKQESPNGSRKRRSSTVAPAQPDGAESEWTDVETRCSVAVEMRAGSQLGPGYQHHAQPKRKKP

[3] = Growth inhibition of human MIAPaCa2 cells incubated for 4 days by WST-1 assay; assay type: functional; conditions: MIA PaCa-2, 96 h
Method in brief: (§2)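 Cells were kept at 37 °C under 5% CO2 and plated on day 0 at 500–5000 cells/well. On day 1 they received ten concentrations from 0.0025 to 50 µM (final), in triplicate. On day 4 WST-1 was added, followed by 30 min–4 h incubation and absorbance at 450 nm. GI50 is the concentration killing 50% of cells.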

MCF7 = experiment: Growth inhibition of human MCF7 cells incubated for 4 days by WST-1 assay; assay type: functional; conditions: MCF7, 96 h; method in brief: as §2

For `Nc1ncnc2c1ncn2[C@@H]1O[C@H](COP(=O)(O)OP(=O)(O)NP(=O)(O)O)[C@@H](O)[C@H]1O`, the inhibition [1] was over 30% and the inhibition [2] was over 30%.
In the case of `COc1ccc2[nH]cc(/C(C#N)=C/c3cccnc3)c2c1`, the GI50 [3] is reported as 5.5 µM and the GI50 (MCF7) is reported as 15.8 µM.
